Data as given in PMC4254850 (Clinical cancer research : an official journal of the …, 2014).
Entries after “also recorded” stand apart in the source; their conditions may differ.

Columns and labels:
[1] = tested on: advanced solid tumors; test: Tumor response; type: in vivo, human
Summary of the method: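 Response assessed by RECIST v1.1 using imaging at baseline and every two cycles in patients dosed orally, QD or BID, in 28-day cycles. Response data summarised with descriptive statistics.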

[2] = tested on: class III PI3K; conditions: cited from earlier work
[3] = tested on: human tumor xenograft models with PIK3CA mutations; conditions: in vivo; cited from earlier work
[4] = tested on: mammalian target of rapamycin (mTOR); conditions: cited from earlier work
[5] = tested on: AKT phosphorylation (pAKT) in platelet-rich plasma (PRP); test: AKT phosphorylation in platelet-rich plasma; type: in vivo, human
Summary of the method: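 Oral single-dose run-in (Cycle 0, Day 1): citrated blood taken pre-dose and at 1, 2, 6, 24, 48 and 72 h, plus pre-dose on Cycle 1, Day 15. Spun 200 × g, 4°C, 15 min; PRP stabilised with phosphatase inhibitor, lysed with PMSF-containing buffer, snap-frozen. Phospho- and total AKT by quantitative electrochemiluminescent assay with recombinant active AKT standard curve per plate and spiked QC samples. p-AKT/total AKT expressed as % change from pre-treatment.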

[6] = tested on: human cancer cell lines with alterations in the PI3K pathway; conditions: in vitro; cited from earlier work
[7] = Plasma pharmacokinetics, LC/MS/MS, non-compartmental analysis; type: in vivo, human; conditions: for AUC(0-t) / Cmax / half-life: human, plasma, po

## CS(=O)(=O)N1CCc2c(-c3cnc(N)nc3)nc(N3CCOCC3)nc21 [CH5132799]
[1]; 48 mg BID
  Response by GCIG CA125 criteria, patient with PIK3CA H1047R-mutated clear cell ovarian cancer: partial response; also recorded: GCIG CA125 response
  Time on study of patient with GCIG CA125 response: 6 cycles
[1]; 72 mg BID
  Clinical response, heavily pre-treated patient with triple negative breast cancer (no PIK3CA or AKT mutations): marked symptomatic and objective improvement in their cutaneous skin lesions
[1]; all patients
  RECIST partial or complete responses: no RECIST partial or complete responses
  Study participants with best response of stable disease by RECIST: 21%
[2]
  Inhibitory activity against class III PI3K: no inhibitory activity
[3]
  Antitumor activity: significant antitumor activity
[4]
  Inhibitory activity against mTOR: no inhibitory activity
[5]; achieved at dose levels of 32 mg
  Maximal inhibition of p-AKT in PRP compared to baseline: approximately 50%
[5]; after single dose
  Duration of target engagement (reduction in phosphorylation of AKT in PRP): less than 24 hours
[5]; p-AKT Ser473
  Dose levels at which p-AKT was consistently reduced in PRP: 8 to 96 mg
[5]; single dose, 2 hrs post-dose
  Dose with significant inhibition of PI3K signalling (reduction of AKT phosphorylation) in PRP: ≥ 32 mg
[6]
  Antiproliferative effect: strong antiproliferative effect
[7]; 2mg (QD), AUC0-24h repeat dose / single dose, mean, n=3
  Accumulation ratio: 0.912(3)
[7]; 4 mg (QD), AUC0-24h repeat dose / single dose, mean, n=3
  Accumulation ratio: 1.54(3)
[7]; 8 mg (QD), AUC0-24h repeat dose / single dose, mean, n=2
  Accumulation ratio: 1.22(2)
[7]; 16 mg (QD), AUC0-24h repeat dose / single dose, n=1
  Accumulation ratio: 0.972(1)
[7]; 32 mg (QD), AUC0-24h repeat dose / single dose, mean, n=2
  Accumulation ratio: 1.57(2)
[7]; 48 mg (BID), AUC0-12h repeat dose / single dose, mean, n=2
  Accumulation ratio: 1.10(2)
[7]; 56 mg (BID), AUC0-12h repeat dose / single dose, mean, n=2
  Accumulation ratio: 1.72(2)
[7]; 56 mg (QD), AUC0-24h repeat dose / single dose, mean, n=3
  Accumulation ratio: 1.07(3)
[7]; 72 mg (BID), AUC0-12h repeat dose / single dose, n=1
  Accumulation ratio: 2.25(1)
[7]; 96 mg (QD), AUC0-24h repeat dose / single dose, mean, n=3
  Accumulation ratio: 0.640(3)
[7]; doses above 56 mg QD
  AUC at doses above the dose-proportional range: no further increase in AUC; also recorded: no significant increments in AUC
[7]; 2 mg, AUC0-24h, 2mg (QD), repeat dose, mean, n=3
  AUC(0-t): 48.8 ng·h/mL
[7]; 2 mg, AUClast, 2mg (QD), single dose, mean, n=3, AUClast = AUC0-72h
  AUC(0-t): 53 ng·h/mL
[7]; 2 mg, 2mg (QD), repeat dose, mean, n=3
  Cmax: 9.92 ng/mL
[7]; 2 mg, 2mg (QD), single dose, mean, n=3
  Cmax: 10 ng/mL
[7]; 2 mg, t1/2, 2mg (QD), single dose, mean, n=3
  half-life: 7.52 h
[7]; 4 mg, AUC0-24h, 4 mg (QD), repeat dose, mean, n=3
  AUC(0-t): 167 ng·h/mL
[7]; 4 mg, AUClast, 4 mg (QD), single dose, mean, n=3, AUClast = AUC0-72h
  AUC(0-t): 112 ng·h/mL
[7]; 4 mg, 4 mg (QD), repeat dose, mean, n=3
  Cmax: 22.5 ng/mL
[7]; 4 mg, 4 mg (QD), single dose, mean, n=3
  Cmax: 17.2 ng/mL
[7]; 4 mg, t1/2, 4 mg (QD), single dose, mean, n=3
  half-life: 8.3 h
[7]; 8 mg, AUC0-24h, 8 mg (QD), repeat dose, mean, n=2
  AUC(0-t): 159 ng·h/mL
[7]; 8 mg, AUClast, 8 mg (QD), single dose, mean, n=3, AUClast = AUC0-72h
  AUC(0-t): 133 ng·h/mL
[7]; 8 mg, 8 mg (QD), repeat dose, mean, n=2
  Cmax: 46.3 ng/mL
[7]; 8 mg, 8 mg (QD), single dose, mean, n=3
  Cmax: 41.1 ng/mL
[7]; 8 mg, t1/2, 8 mg (QD), single dose, mean, n=3
  half-life: 23.7 h
[7]; 16 mg, AUC0-24h, 16 mg (QD), repeat dose, mean, n=2
  AUC(0-t): 621 ng·h/mL
[7]; 16 mg, AUClast, 16 mg (QD), single dose, n=1, AUClast = AUC0-72h
  AUC(0-t): 883 ng·h/mL
[7]; 16 mg, 16 mg (QD), repeat dose, mean, n=3
  Cmax: 100 ng/mL
[7]; 16 mg, 16 mg (QD), single dose, n=1
  Cmax: 113 ng/mL
[7]; 16 mg, t1/2, 16 mg (QD), single dose, n=1
  half-life: 13.7 h
[7]; 32 mg, AUC0-24h, 32 mg (QD), repeat dose, mean, n=2
  AUC(0-t): 1740 ng·h/mL
[7]; 32 mg, AUClast, 32 mg (QD), single dose, mean, n=4, AUClast = AUC0-72h
  AUC(0-t): 859 ng·h/mL
[7]; 32 mg, 32 mg (QD), repeat dose, mean, n=3
  Cmax: 345 ng/mL
[7]; 32 mg, 32 mg (QD), single dose, mean, n=4
  Cmax: 165 ng/mL
[7]; 32 mg, t1/2, 32 mg (QD), single dose, mean, n=4
  half-life: 12.2 h
[7]; 48 mg
  half-life: 10.2 h
[7]; 48 mg, AUC0-24h, 48 mg (BID) = MTD, repeat dose (steady state), mean, n=5, calculated based on data from 0 to 12 hours (AUC0-12h)
  AUC(0-t): 1550 ng·h/mL
[7]; 48 mg, AUClast, 48 mg (BID) = MTD, single dose, mean, n=4, AUClast = AUC0-72h
  AUC(0-t): 1270 ng·h/mL
[7]; 48 mg, 48 mg (BID) = MTD, repeat dose (steady state), mean, n=5
  Cmax: 175 ng/mL
[7]; 48 mg, 48 mg (BID) = MTD, single dose, mean, n=5
  Cmax: 172 ng/mL
[7]; 56 mg, AUC0-24h, 56 mg (BID), repeat dose, mean, n=2, calculated based on data from 0 to 12 hours (AUC0-12h)
  AUC(0-t): 5940 ng·h/mL
[7]; 56 mg, AUC0-24h, 56 mg (QD), repeat dose, mean, n=3
  AUC(0-t): 748 ng·h/mL
[7]; 56 mg, AUClast, 56 mg (BID), single dose, mean, n=5, AUClast = AUC0-72h
  AUC(0-t): 3030 ng·h/mL
[7]; 56 mg, AUClast, 56 mg (QD), single dose, mean, n=3, AUClast = AUC0-72h
  AUC(0-t): 969 ng·h/mL
[7]; 56 mg, 56 mg (BID), repeat dose, mean, n=3
  Cmax: 331 ng/mL
[7]; 56 mg, 56 mg (BID), single dose, mean, n=5
  Cmax: 428 ng/mL
[7]; 56 mg, 56 mg (QD), repeat dose, mean, n=3
  Cmax: 184 ng/mL
[7]; 56 mg, 56 mg (QD), single dose, mean, n=3
  Cmax: 163 ng/mL
[7]; 56 mg, t1/2, 56 mg (BID), single dose, mean, n=5
  half-life: 16.3 h
[7]; 56 mg, t1/2, 56 mg (QD), single dose, mean, n=3
  half-life: 14.5 h
[7]; 72 mg, AUC0-24h, 72 mg (BID), repeat dose, n=1, calculated based on data from 0 to 12 hours (AUC0-12h)
  AUC(0-t): 5580 ng·h/mL
[7]; 72 mg, AUClast, 72 mg (BID), single dose, mean, n=3, AUClast = AUC0-72h
  AUC(0-t): 2480 ng·h/mL
[7]; 72 mg, 72 mg (BID), repeat dose, n=1
  Cmax: 631 ng/mL
[7]; 72 mg, 72 mg (BID), single dose, mean, n=3
  Cmax: 265 ng/mL
[7]; 72 mg, t1/2, 72 mg (BID), single dose, mean, n=3
  half-life: 18.3 h
[7]; 96 mg, AUC0-24h, 96 mg (QD), repeat dose, mean, n=3
  AUC(0-t): 691 ng·h/mL
[7]; 96 mg, AUClast, 96 mg (QD), single dose, mean, n=4, AUClast = AUC0-72h
  AUC(0-t): 1650 ng·h/mL
[7]; 96 mg, 96 mg (QD), repeat dose, mean, n=3
  Cmax: 103 ng/mL
[7]; 96 mg, 96 mg (QD), single dose, mean, n=4
  Cmax: 206 ng/mL
[7]; 96 mg, t1/2, 96 mg (QD), single dose, mean, n=3
  half-life: 23.2 h
[7]; oral
  Dose range with dose proportionality of AUC: 2 to 56 mg
